The target in data set [1] is T1, Tyrosinase (Homo sapiens) (UniProt P14679).
T1 sequence (whole entry): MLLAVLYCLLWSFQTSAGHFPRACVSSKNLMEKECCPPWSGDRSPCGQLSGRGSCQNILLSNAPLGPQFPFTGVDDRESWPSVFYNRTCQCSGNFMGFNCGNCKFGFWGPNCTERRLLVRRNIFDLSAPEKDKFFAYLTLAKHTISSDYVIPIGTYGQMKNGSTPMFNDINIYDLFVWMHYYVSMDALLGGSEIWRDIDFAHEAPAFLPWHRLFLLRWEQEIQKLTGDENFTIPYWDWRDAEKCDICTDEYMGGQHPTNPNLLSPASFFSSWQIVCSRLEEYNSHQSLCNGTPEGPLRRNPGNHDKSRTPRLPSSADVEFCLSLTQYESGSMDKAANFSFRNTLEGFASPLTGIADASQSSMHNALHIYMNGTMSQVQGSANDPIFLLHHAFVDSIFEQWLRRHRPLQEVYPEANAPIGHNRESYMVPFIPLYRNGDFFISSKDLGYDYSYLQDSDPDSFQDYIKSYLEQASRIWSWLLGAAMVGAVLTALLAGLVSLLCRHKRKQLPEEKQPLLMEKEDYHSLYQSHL
In words: Inhibition of tyrosinase in human black skin melanocytes at 0.01 mM. The class given is cell-based.

Another data set addresses T2, Tyrosinase (Homo sapiens, UniProt P14679).
T2 sequence (P14679 whole entry): T1 sequence (whole entry)
Kind of data set: Inhibitory activity against tyrosinase in human melanocytes. The class given is cell-based.

Data set [2] addresses T1, Tyrosinase (Homo sapiens). Kind of data set: Inhibition of tyrosinase in human dark skin melanocytes at 0.1 mM. The class given is cell-based.
In a further data set the test system is Rattus norvegicus. Kind of data set: Oral toxicity in rats administered at 5 g/kg, po. The class given is organism-based. Particulars: in vivo, 5000 mg/kg. The method, boiled down:
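Acute oral toxicity following OECD 423 acute toxic class method in six female rats. Single dose of 5 g/kg test preparation (10% in xanthane gel). Six female controls received distilled water 2000 mg/kg. Daily observation for 14 days for mortality and signs of toxicity. GHS classification.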

In data set [3] the target is T1, Tyrosinase (Homo sapiens). Kind of data set: Inhibition of tyrosinase in human white skin melanocytes at 0.1 mM. The class given is cell-based.
Data set [4] addresses T1, Tyrosinase (Homo sapiens). In words: Inhibition of tyrosinase in human melanocytes at 0.1 mM. The class given is cell-based.
The target of data set [5] is T1, Tyrosinase (Homo sapiens). In words: Inhibition of tyrosinase in human dark skin melanocytes at 0.01 mM. The class given is cell-based.
The target in data set [6] is T1, Tyrosinase (Homo sapiens). In words: Inhibition of tyrosinase in human black skin melanocytes at 0.1 mM. The class given is cell-based.
Data set [7] deals with T1, Tyrosinase (Homo sapiens). In words: Inhibition of tyrosinase in human white skin melanocytes at 0.01 mM. The class given is cell-based.

Structures are written as SMILES.

The inhibition is the drop in the measured response relative to a control, in per cent. As usually defined, the IC50 is the concentration that gives 50% inhibition. A low value points to greater potency in that assay.

As for `O=C1/C(=C/c2ccc(O)cc2)Oc2cc(O)cc(O)c21`, the inhibition in [1] was 39%; in [2], 67%; in data set [3], 75%; in [4], 75%; in [5] it was 32%; in data set [6], 66%. In data set [7], this compound came in with an inhibition of 38%. In addition, half-maximal inhibition on Tyrosinase (IC50) was put at 38 µM. In addition, the Activity result with Rattus norvegicus is listed as “Non-toxic”.
In the case of `CCc1ccccc1/C=C1\Oc2cc(O)cc(O)c2C1=O`, the inhibition in data set [4] amounted to 0%.
Still for that read-out and setting: to `CCCc1ccc(/C=C2\Oc3cc(O)cc(O)c3C2=O)cc1` belongs 5%; to `CCc1ccc(/C=C2\Oc3cc(O)ccc3C2=O)cc1`, 0%; to `CC(C)(C)c1ccc(/C=C2\Oc3cc(O)cc(O)c3C2=O)cc1`, 0%.
`O=C1/C(=C/c2ccccc2)Oc2cc(O)ccc21` had an inhibition in [4] of 0%.
In the case of `COc1ccc(/C=C2\Oc3cc(O)cc(O)c3C2=O)cc1`, the inhibition in data set [4] amounted to 11%.
For the compound `O=C1/C(=C/c2ccccc2O)Oc2cc(O)cc(O)c21`, the inhibition in data set [4] was 4%.
As for `O=C1/C(=C/c2ccc(O)cc2)Oc2ccccc21`, the inhibition in data set [4] amounted to 39%.
With `O=C1/C(=C/c2ccccc2)Oc2cc(O)cc(O)c21`, in data set [4], the inhibition stood at 3%.
Consider `CCOc1ccc(/C=C2\Oc3cc(O)cc(O)c3C2=O)cc1`, for which, in data set [4], the inhibition amounted to 5%.
On to `COc1cc(/C=C2\Oc3cc(O)cc(O)c3C2=O)ccc1O`, for which the inhibition in [4] came out at 4%.

For the origin of these results see ChEMBL document CHEMBL1148577, “Discovery of benzylidenebenzofuran-3(2H)-one (aurones) as inhibitors of tyrosinase derived from human melanocytes” (J Med Chem, 2006).
